For test [1], the target named is Transcription factor p65 (Homo sapiens) (UniProt Q04206). Kind of test: Inhibition of TNF-alpha-stimulated human NF-kappaB p65 RelA subunit nuclear translocation in HUVEC. The method, boiled down:
(§1)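 HUVEC (fewer than 8 passages) were seeded at 3,000 cells/well. Compounds were added in 8-point series, either from 10 µM final in media with 0.33% DMSO diluted 1:3, or from 8 µM diluted 1:2. After 3.5 h with compound, cells were stimulated with […] for 30 min. Cells were then fixed, permeabilized, stained with Hoechst and with anti-p65 plus an Alexa 647 secondary, and imaged automatically. IC50 is from curve fitting of one experiment run in triplicate, with BAY 11-7082 as the positive control.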

Test [2] relates to HUVEC. Kind of test: (§2) Inhibition of TNFalpha stimulated human NF-kappaB-mediated beta lactamase gene expression in HUVEC. The format is cell-based.
The nature of test [3]: (§3) Cytotoxicity against NF-kappaB overexpressing human OCI-Ly3 cells after 4 hrs. The format is functional, cell-based. The conditions noted are these: OCI-Ly3, 4 h.
Test [4] in a line: as §2. The format is cell-based.
The next test concerns OCI-Ly3. The test is described as §3. The format is functional, cell-based.
In test [5] the target is Transcription factor p65 (Homo sapiens) (UniProt Q04206). Briefly: Inhibition of TNF-alpha-stimulated human NF-kappaB p65 RelA subunit nuclear translocation in HUVEC relative to control. The format is cell-based. The method, boiled down:
as §1

In test [6] the target is T1, NF-kappa-B inhibitor alpha (Homo sapiens) (UniProt P25963).
T1 sequence (whole entry): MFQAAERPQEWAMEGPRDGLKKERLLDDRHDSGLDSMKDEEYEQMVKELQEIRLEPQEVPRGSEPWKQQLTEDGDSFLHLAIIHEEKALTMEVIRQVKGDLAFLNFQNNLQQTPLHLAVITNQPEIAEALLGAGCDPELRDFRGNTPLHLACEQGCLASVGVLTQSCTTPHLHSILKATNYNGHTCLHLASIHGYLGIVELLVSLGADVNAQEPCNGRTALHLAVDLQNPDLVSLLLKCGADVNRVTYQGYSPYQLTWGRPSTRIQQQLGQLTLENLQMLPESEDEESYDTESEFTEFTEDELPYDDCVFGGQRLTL
Kind of test: Induction of human IkappaBalpha stabilization in OCI-Ly3 cells by green light emiting IkappaBalpha-fused luciferase reporter gene assay relative to control. The format is cell-based. Summed up: (§4)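 The IκBα-CBG68 fusion (green luminescence) and the CBR control reporter (red) were induced with doxycycline. The read-out was green luminescence, and EC50 is given with % efficacy relative to the MG-132 positive control. Each experiment was a concentration titration run in duplicate with concentration-response curve fitting, and values are averages of two to three experiments.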
(Reporter assays use an easily measured gene product as a stand-in for the process of interest.)

Test [7] deals with T1, NF-kappa-B inhibitor alpha (Homo sapiens). Briefly: Induction of human IkappaBalpha stabilization in OCI-Ly3 cells assessed as ratio of green light emiting IkappaBalpha-fused luciferase expression to red light emiting native luciferase expression. The format is cell-based. The method, boiled down:
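Dual-luciferase IκBα stabilization assay: doxycycline induces both an IκBα-CBG68 fusion (green luminescence) and a CBR control (red luminescence), and the red signal normalizes for nonspecific effects. EC50 comes from the green/red luminescence ratio. Each experiment was a concentration titration run in duplicate with concentration-response curve fitting, and values are averages of two to three experiments.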

For test [8] the target is unchanged. Briefly: Induction of human IkappaBalpha stabilization in OCI-Ly3 cells by green light emiting IkappaBalpha-fused luciferase reporter gene assay. The format is cell-based. The method, boiled down: as §4
Test [9] deals with HUVEC. Kind of test: Inhibition of human E3 ubiquitin ligase-mediated IkappaBalpha ubiquitination in HUVEC. The format is cell-based.

Active and inactive are the calls of the source. No cut-off for these calls is given here.

Sequence of Transcription factor p65 (Homo sapiens) (Q04206 whole entry): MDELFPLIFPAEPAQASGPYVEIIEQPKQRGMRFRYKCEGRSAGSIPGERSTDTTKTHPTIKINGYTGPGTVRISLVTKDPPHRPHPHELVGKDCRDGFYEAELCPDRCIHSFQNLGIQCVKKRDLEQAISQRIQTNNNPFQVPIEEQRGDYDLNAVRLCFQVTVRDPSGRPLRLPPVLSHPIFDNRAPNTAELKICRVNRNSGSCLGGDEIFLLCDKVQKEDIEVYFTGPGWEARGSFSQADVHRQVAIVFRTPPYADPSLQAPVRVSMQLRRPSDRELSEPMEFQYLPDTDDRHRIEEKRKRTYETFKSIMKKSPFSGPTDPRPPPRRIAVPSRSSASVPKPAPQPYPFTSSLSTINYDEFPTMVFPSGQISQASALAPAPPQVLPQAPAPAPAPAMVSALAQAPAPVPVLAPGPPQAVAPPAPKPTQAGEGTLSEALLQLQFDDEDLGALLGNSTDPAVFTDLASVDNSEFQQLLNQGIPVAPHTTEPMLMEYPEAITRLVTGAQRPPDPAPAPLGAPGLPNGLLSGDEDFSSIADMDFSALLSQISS

Regarding `COc1cc(NS(=O)(=O)c2ccc(C)cc2[N+](=O)[O-])c2nc(C)ccc2c1`, the result (in [1]; in the test with HUVEC [2]) was inactive. The IC50 (commonly the concentration at which inhibition is half-maximal) in test [3] was more than 57 µM.
In the case of `Cc1ccc2cccc(NS(=O)(=O)c3cc([N+](=O)[O-])ccc3C)c2n1`, the result (in [1]; in the test on OCI-Ly3) was inactive. Besides, the IC50 in [4] was more than 57 µM.
`Cc1ccc2cccc(NS(=O)(=O)c3cccc([N+](=O)[O-])c3)c2n1`: the Efficacy in test [5] was more than 90%; in test [6], 110%. Also, the IC50 is 1 µM in test [4] and more than 57 µM in test [3].
For `COc1ccc2c(c1)-c1ccc3ccc(C)nc3c1NS2(=O)=O` the same measures were more than 90%, 200%, 3.2 µM and more than 57 µM.
In the case of `COc1cc(NS(=O)(=O)c2ccc(C)cc2)c2nc(C)ccc2c1`, the results for the Efficacy in test [5] and in test [6] were more than 90% and 150%, respectively. Moreover, the IC50 in [4] and in test [3] was more than 57 µM each time.
For `COc1cc(NS(=O)(=O)c2ccc(C)cc2N)c2nc(C)ccc2c1`, the outcome (in test [1]; with OCI-Ly3) was inactive. Further, in [4], the IC50 is more than 57 µM. In test [6], the Efficacy was 23%.
With `Cc1ccc2cccc(NS(=O)(=O)c3ccc(Br)s3)c2n1`, the Efficacy is 75% in test [5] and 22% in test [6]. Moreover, the IC50 is 5 µM in [4] and more than 57 µM in [3].
Take `COc1cccc2nc(-c3cccs3)nc(NN3C(=O)C=C(C)C3=O)c12` [AS-602868]: the result (in test [7]; in test [1]; in the test on OCI-Ly3; in test [8]) was inactive. The compound further registered a 50% inhibitory concentration (IC50) in test [4] of 2 µM.
`Cc1ccc2cccc(NS(=O)(=O)c3ccc(C(F)(F)F)cc3[N+](=O)[O-])c2n1`: the Efficacy in [5] is more than 90%; in test [6] it was 50%. In addition, the IC50 is 13 µM in test [4] and more than 57 µM in [3].
Regarding `O=S1(=O)Nc2c(ccc3cccnc23)-c2cc(O)ccc21`, in test [1], the result was inactive.
Consider `O=[N+]([O-])c1cc(C(F)(F)F)ccc1S(=O)(=O)Nc1cccc2cccnc12`, for which the values for the Efficacy in test [5] and in test [6] were more than 90% and 200%, respectively. Also, the IC50 is 1.3 µM in test [4] and more than 57 µM in [3].
For `O=S(=O)(Nc1cccc2cccnc12)c1ccc(Cl)s1` the same measures were more than 90%, 190%, 1 µM and more than 57 µM.
For `Cc1ccc2c(c1)-c1ccc3cccnc3c1NS2(=O)=O` the same measures were more than 90%, 60%, 0.8 µM and more than 57 µM.
Take `COc1cc(NS(=O)(=O)c2ccc(C)cc2[N+](=O)[O-])c2ncccc2c1`: the Efficacy in test [5] is more than 90%; in test [6], 60%. The 50% inhibitory concentration (IC50) was 4 µM in test [4] and more than 57 µM in test [3].
As to `Cc1ccc(S(=O)(=O)Nc2cccc3cccnc23)c([N+](=O)[O-])c1`, the values for the Efficacy in test [5] and in [6] were more than 90% and 275%, respectively. The values for the IC50 in test [4] and in test [3] were 6 µM and more than 57 µM, respectively.
For `O=S1(=O)Nc2c(ccc3cccnc23)-c2ccccc21`, the values for the Efficacy in test [5] and in test [6] were more than 90% and 120%, respectively. Also, half-maximal inhibition in test [4] (IC50) required 3.4 µM. For the same compound, the result in the test with OCI-Ly3 and in the test on HUVEC [9] was inactive.
On to `Cc1ccc2cccc(NS(=O)(=O)c3ccc(Cl)s3)c2n1`, for which the Efficacy in test [5] is more than 90%; in [6], 60%. Moreover, the IC50 in [4] is 1.3 µM; in test [3] it was more than 10 µM.
For `Cc1ccc2ccc3c(c2n1)NS(=O)(=O)c1ccc(O)cc1-3` the same measures were more than 90%, 120%, 6.7 µM and more than 57 µM.
For `COc1cc(NS(=O)(=O)c2ccc(C)cc2N)c2ncccc2c1` the same measures were more than 90%, 90%, 2 µM and more than 57 µM.
`[O-][S+](c1ccccc1)c1ccc2nnnn2n1` (stereo not drawn): in the test with HUVEC [9], the result was Active.
Consider `Cc1ccc([N+](=O)[O-])cc1S(=O)(=O)Nc1cccc2cccnc12`, for which the Efficacy in test [5] was more than 90%; in [6] it was 18%. For the same compound, the IC50 in [4] was 1.8 µM; in [3] it was more than 57 µM.

Source of the values: ChEMBL document CHEMBL1142284, “Identification of N-(quinolin-8-yl)benzenesulfonamides as agents capable of down-regulating NFkappaB activity within two separate high-throughput screens of NFkappaB activation” (Bioorg Med Chem Lett, 2008).
